Several values for one entry are separate records, joined by “and”; a condition that tells them apart may be missing. Identical values can stand only once. Like-named read-outs stand apart in the source and are kept apart here.
Tests used:
A2058 (BRAF mutation) = test: MTT cell viability assay, A2058; type: cell-based; conditions: read-out: IC50, A2058 (BRAF mutation); 24 h treatment, human cell line
Procedure, shortened: (§1)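 Cells were seeded in 96-well plates overnight, then exposed to test compound for 24 h at concentrations up to 10 μM. Growth was read by MTT as OD570. Viability was expressed relative to vehicle (0.5% DMSO) set as 100%, and IC50 was derived from this.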

A375 (BRAF mutation) = test: MTT cell viability assay, A375; type: cell-based, human
[1] = test system: MeWo (No NRAS or BRAF mutation); test: MTT cell viability assay, MeWo; type: cell-based; conditions: read-out: IC50, MeWo (No NRAS or BRAF mutation); 24 h treatment, human cell line
Procedure, shortened: as §1

B16-F10 (NRAS mutation) = test: MTT cell viability assay, B16-F10; type: cell-based; conditions: read-out: IC50, B16-F10 (NRAS mutation); 24 h treatment, mouse cell line
Procedure, shortened: as §1

SK-MEL-2 (NRAS mutation) = test: MTT cell viability assay, SK-MEL-2; type: cell-based; conditions: read-out: IC50, SK-MEL-2 (NRAS mutation); 24 h treatment, human cell line
Procedure, shortened: as §1

[2] = test system: Melanocyte (Normal cells); test: MTT cell viability assay, normal melanocytes; type: cell-based; conditions: read-out: IC50, Melanocyte (Normal cells); 24 h treatment, human cells
Procedure, shortened: as §1

metastatic melanoma = conditions: cited from earlier work
[3] = test system: A375-R cells (acquired vemurafenib resistance); test: MTT cell viability assay, A375-R; type: cell-based, human
A375-R cells [4] = test: Colony formation assay, A375-R; type: cell-based, human; conditions: 21 days
Procedure, shortened: (§2)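 A375 or A375-R cells were grown in 24-well plates with treatment for 21 days, with drug-containing medium renewed every three days. Colonies were stained with 0.1% crystal violet in PBS. Dye was extracted with 20% acetic acid and absorbance read at 595 nm. Values are colony formation relative to control, n = 4.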

A375-R cells [5] = test: ROS measurement, A375-R; type: cell-based, human; conditions: 5 µM, 2 h
A375 xenografts = test: A375 xenograft tumor model; type: in vivo, NOD/SCID mice
Procedure, shortened: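 A375 cells (3×10^6) were injected subcutaneously into the flanks of 6-week-old female NOD/SCID mice. At about 50 mm³, mice were randomised, n = 8 per group. Dosing was PLX4032 20 mg/kg/day and test compound 20 mg/kg every two days. Combination arms alternated test compound (20 mg/kg every four days) with PLX4032 (20 mg/kg every two days). Volume (a×b²×0.5) was measured every three days. Tumours were dissected and weighed. TGI compared volume change with vehicle.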

A375 cells [6] = test: ROS measurement, A375; type: cell-based, human; conditions: A375, 5 µM, 2 h
A375 cells [7] = test: Cell cycle analysis, A375; type: cell-based, human; conditions: A375, 24 h
Procedure, shortened: (§3)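 Cells were synchronised in medium with 1% FBS for 12 h, then given fresh 10% FBS medium with vehicle or test compound for 24 h. Adherent and floating cells were pooled, fixed overnight in ice-cold 70% ethanol at 4°C, and stained with propidium iodide/RNase A for 30 min at room temperature in the dark. Cells were then analysed by flow cytometry.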

A375 cells [8] = test: Apoptosis detection; type: cell-based, human; conditions: A375, 72 h
Procedure, shortened: (§4)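 Cells were seeded in 6-well plates and exposed to vehicle or test compound for 72 h. Apoptotic cells were scored by Annexin V-FITC plus propidium iodide double staining and flow cytometry.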

A375-R cells [9] = test: Cell cycle analysis, A375-R; type: cell-based, human
Procedure, shortened: as §3

[10] = test system: A375-R xenografts (acquired vemurafenib resistance); test: A375-R xenograft tumor model; type: in vivo, NOD/SCID mice
Procedure, shortened: (§5)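 Female NOD/SCID mice, 6 weeks old, received 3×10^6 A375-R or A2058 cells subcutaneously in the flank. Treatment began at about 50 mm³ tumour volume, with 8 mice per randomised group. Doses were PLX4032 75 mg/kg/day and test compound 20 mg/kg every two days; combination arms alternated the two, each every two days. Tumour volume (a×b²×0.5) and body weight were recorded every three days. TGI used initial-to-final volume change versus vehicle.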

A375 cells [11] = test: Colony formation assay, A375; type: cell-based, human; conditions: for inhibition of colony formation: 21 days
Procedure, shortened: as §2

[12] = test system: A2058 xenografts (intrinsic vemurafenib resistance); test: A2058 xenograft tumor model; type: in vivo, NOD/SCID mice; conditions: 75 mg/kg/day, 24 doses in total
Procedure, shortened: as §5

A375-R cells [13] = test: Apoptosis detection, A375-R; type: cell-based, human
Procedure, shortened: as §4

[14] = read-out: IC50, A375 (BRAF mutation), 24 h treatment, human cell line
[15] = 20 mg/kg/every two days, 12 doses in total
[16] = 20 mg/kg/day, 24 doses in total

| SMILES | IC50 (A375 (BRAF mutation); [14]) | IC50 (B16-F10 (NRAS mutation)) [µM] | IC50 (SK-MEL-2 (NRAS mutation)) [µM] | IC50 (A2058 (BRAF mutation)) [µM] | IC50 [1] [µM] | IC50 [2] [µM] | also measured |
| --- | --- | --- | --- | --- | --- | --- | --- |
| CN(C)/N=N/c1[nH]cnc1C(N)=O [dacarbazine] | – | – | – | – | – | – | complete response (metastatic melanoma; metastatic melanoma): less than 5% |
| C=C1C(=O)OC2CC3=C[C@@H](C/C(C)=C/C(OC(C)=O)[C@H]12)OC3=O (stereo partly shown) [DETD-17] | > 10 µM | > 10 | > 10 | > 10 | > 10 | > 10 | – |
| C=C1C(=O)OC2CC3=C[C@@H](C/C(C)=C/C(OC(=O)Cc4ccccc4)[C@H]12)OC3=O (stereo partly shown) [DETD-43] | 3.6 ± 0.25 µM | 7.4 ± 0.48 | 8.2 ± 0.27 | 8.7 ± 0.33 | > 10 | > 10 | – |
| CC(=O)N[C@@H](CS)C(=O)O [NAC, N-acetyl-L-cysteine, reference compound] | – | – | – | – | – | – | effect on A375 cell viability (A375 (BRAF mutation); 5 mM alone): did not affect; effect on A375-R cell viability ([3]; 5 mM alone): did not affect |
| C=C(C)C(=O)O[C@H]1CC2=C[C@@H](C/C(C)=C/[C@H]3OC(=O)C(=C)[C@H]13)OC2=O [DET, deoxyelephantopin] | 6 µM and 5.9 µM | 6 ± 0.13 | > 10 | > 10 | > 10 | > 10 | inhibition of A375 cell viability (A375 (BRAF mutation); 2 µM, 72 h): 55%; effect on colony formation of A375-R cells (A375-R cells [4]): inhibited colony formation; increase of ROS level (A375-R cells [5]): more than 2 fold; reduction of tumor mass (A375 xenografts; [15]): 47.5%; tumor growth inhibition (TGI) (A375 xenografts; [15]): 71.0%; increase of ROS level (A375 cells [6]): more than 2 fold; effect on cell-cycle distribution (A375 cells [7]): induced G2/M-phase arrest; apoptosis (A375 cells [8]): ≤ 67.8%; effect on cell-cycle distribution (A375-R cells [9]): G2/M-phase cell-cycle arrest; inhibition of A375-R cell viability ([3]; 2 µM, 72 h): 65%; tumor growth inhibition (TGI) ([10]; A375-R, 20 mg/kg/every two days, 12 doses in total): 31.2%; inhibition of colony formation (A375 cells [11]; 1 µM): 38%; inhibition of colony formation (A375 cells [11]; 2.5 µM): 65%; inhibition of colony formation (A375 cells [11]; 5 µM): 91% |
| CCCS(=O)(=O)Nc1ccc(F)c(C(=O)c2c[nH]c3ncc(-c4ccc(Cl)cc4)cc23)c1F [PLX4032, vemurafenib, reference compound] | – | – | – | – | – | – | IC50 (A375 (BRAF mutation); Homo sapiens, A-375, 72 h, read-out: IC50 on A375 cells): 0.07 µM; effect on colony formation of A375-R cells (A375-R cells [4]): no inhibitory effect; anti-tumor activity [12]: no anti-tumor activity; reduction of tumor mass (A375 xenografts; [16]): 71.9%; tumor growth inhibition (TGI) (A375 xenografts; [16]): 87.4%; apoptosis (A375-R cells [13]): no effect; effect on cell-cycle distribution (A375 cells [7]): G1-phase cell-cycle arrest; apoptosis (A375 cells [8]): 10.4%; effect on cell-cycle distribution (A375-R cells [9]): no effect; IC50 ([3]; Homo sapiens, 72 h, read-out: IC50 on A375-R cells): 7.34 µM; fold less sensitive, A375-R compared to parental cell line ([3]; IC50 A375-R vs A375): 100 fold; average time to relapse after therapy (metastatic melanoma; melanoma patients): ≤ 7 months; anti-tumor activity ([10]; A375-R xenograft, 75 mg/kg/day, 24 doses in total): no anti-tumor activity; inhibition at 0.1 µM (A375 cells [11]; Homo sapiens, A-375, 504 h, read-out: inhibition of colony formation): 55% |

The next lines start with results.

| IC50 (A375 (BRAF mutation); [14]) | IC50 (B16-F10 (NRAS mutation)) [µM] | IC50 (SK-MEL-2 (NRAS mutation)) [µM] | SMILES | IC50 (A2058 (BRAF mutation)) [µM] | IC50 [1] [µM] | IC50 [2] [µM] | also measured |
| --- | --- | --- | --- | --- | --- | --- | --- |
| 4.1 ± 0.15 µM | 4.7 ± 0.03 | 7.8 ± 0.14 | C=C1C(=O)OC2CC3=C[C@@H](C/C(C)=C/C(OC(=O)/C(C)=C/CC)[C@H]12)OC3=O (stereo partly shown) [DETD-5] | 5.8 ± 0.08 | > 10 | > 10 | – |
| > 10 µM | 7.8 ± 0.28 | > 10 | C=C(CC)C(=O)OC1/C=C(\C)C[C@@H]2C=C(CC3OC(=O)C(=C)[C@@H]13)C(=O)O2 (stereo partly shown) [DETD-19] | > 10 | > 10 | > 10 | – |
| > 10 µM | > 10 | > 10 | C=C1C(=O)OC2CC3=C[C@@H](C/C(C)=C/C(OC(=O)/C=C/C)[C@H]12)OC3=O (stereo partly shown) [DETD-24] | > 10 | > 10 | > 10 | – |
| 2.9 ± 0.26 µM | 2.2 ± 0.29 | 5.9 ± 0.2 | C=C1C(=O)OC2CC3=C[C@@H](C/C(C)=C/C(OC(=O)c4ccc(C)cc4)[C@H]12)OC3=O (stereo partly shown) [DETD-33] | 4.2 ± 0.09 | 6.7 ± 0.22 | > 10 | – |
| 4.3 ± 0.62 µM | 2.9 ± 0.78 | > 10 | C=C1C(=O)OC2CC3=C[C@@H](C/C(C)=C/C(OC(=O)c4ccccc4)[C@H]12)OC3=O (stereo partly shown) [DETD-31] | > 10 | > 10 | > 10 | – |
| > 10 µM | > 10 | > 10 | C=C1C(=O)OC2CC3=C[C@@H](C/C(C)=C/C(O)[C@H]12)OC3=O (stereo partly shown) [DETD-3] | > 10 | > 10 | > 10 | – |
| > 10 µM | 7.1 ± 0.09 | > 10 | C=C1C(=O)OC2CC3=C[C@@H](C/C(C)=C/C(OC(=O)C(C)CC)[C@H]12)OC3=O (stereo partly shown) [DETD-13] | > 10 | > 10 | > 10 | – |
